Rows were chosen to be rich in hits. Some 3.9% of all compounds tested hit in one or more screens of this group.
HCV core dimer: blocks dimerization of HCV core protein; TR-FRET GST/Flag-core106 dimerization, 1536-well; 300,000 compounds, 0.33% hits; inhibition, % at 5 µM;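 active = inhibition above the mean of all tested compounds plus 3 SD, set per screening campaign, cut at about 45% in these data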
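Assay system: GST-tagged and Flag-tagged HCV core protein residues 1-106 / Times: compound-protein-antibody incubation 4 h at 22.5 °C / Signal: time-resolved FRET, ex 340 nm, em 617 and 671 nm / Evaluation: % inhibition based on acceptor/donor emission ratio / Benchmarks: wells lacking GST-core106 and wells with excess unlabelled core106 / Repeats: singlicate, one well per compound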
HSP90 inh: inhibitors of HSP90 luciferase refolding in rabbit reticulocyte lysate; AID 1789; inhibition, % at 5.6 µM; 290,000 compounds, 0.91% hits; luciferase refolding luminescence, 3 h;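 active = inhibition above the screen-wide mean plus 3 SD, computed separately per campaign, cut at about 16% in these data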;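 note: 0% = DMSO wells and 100% = 60 µM geldanamycin wells; inhibitors lower the luminescence because luciferase stays unfolded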
NS3 helicase inh: HCV NS3 helicase inhibition. NS3 helicase DNA unwinding, Cy5 molecular beacon fluorescence. AID 1800. inhibition, % at 10.9 µM. 290,000 compounds, 0.56% hits;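 active = inhibition above the mean of all tested compounds plus 3 SD, set per campaign, cut at about 35% in these data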;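 note: 0% = DMSO wells and 100% = thioflavine S control wells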
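System: Hepatitis C virus NS3 helicase domain fragment enzyme | Reagent: Annealed dual-labelled DNA beacon duplex, ATP-started | Compound dosing: 10.9 µM single point, 0.8% DMSO | Incubation: 1 h reaction at 25 °C, ATP-initiated | Technique: Cy5 fluorescence | Evaluation: Percent inhibition from t60/t0 fluorescence ratio | Benchmarks: Low DMSO, high thioflavine S at 110 µM | Replication: Singlicate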
DNA FID counter-1: displaces DNA intercalator in HCV helicase counter-screen; 290,000 compounds, 0.17% hits; DNA fluorescent intercalator displacement, fluorescence; inhibition, % at 7.9 µM;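 note: 0% = vehicle and 100% = reference compound; higher means more ethidium bromide displaced from hairpin DNA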
HSF1 inhib: HSF1 inhibition | NIH3T3-HGL HSE-luciferase, MG132-induced, luminescence 8 h; hits give low values | activity change, negative = inhibition, % at 7.5 µM (by protocol) | 300,000 compounds, 0.77% hits;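 active = more than half of replicate wells show activity change below -50%, luminescence cut by over half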;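 note: luciferase reports HSF-1 transcriptional activity via heat shock element; 0% = median of DMSO wells and -100% = zero luminescence signal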
HSF-1 act: increases HSF-1 driven luciferase reporter signal | NIH3T3-HGL HSF-1 luciferase reporter, MG132, 8 h; 100% = twice DMSO control signal | activation, % at 9 µM | 300,000 compounds, 1.7% hits;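 active = mean replicate activation of at least 50% with a set share of replicates each reaching 50%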;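 note: 0% = median of the neutral control wells and 100% = twice that signal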
NS3 hel confirm: confirmation of Hepatitis C virus NS3 helicase inhibitors; shares compounds with NS3 helicase inh; NS3 helicase DNA unwinding, Cy5 molecular beacon fluorescence; inhibition, % at 10.9 µM; 1,600 compounds, 31% hits;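 active = inhibition above the mean of all tested compounds plus 3 SD, cutoff set per campaign, cut at about 36% in these data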
DNA FID counter-2: intercalator displacement, NS3 helicase counter-screen. shares compounds with NS3 helicase inh. DNA fluorescent intercalator displacement, fluorescence. inhibition, % at 7.9 µM. 1,600 compounds, 4% hits. AID 1945;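 note: 0% = vehicle and 100% = reference compound; higher means more displacement of ethidium bromide from the DNA hairpin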
DNA FID DR: DNA intercalator displacement in dose response. shares compounds with NS3 helicase inh. fluorescent intercalator displacement from DNA, fluorescence. IC50, µM. 120 tested, under 10 active; call rule not given here
* = called active by the depositor; · = no result given. Cut-off read from the data, not from the text of the source, unless noted: active = inhibition above about 37%; inactive = the rest.

SMILES | HCV core dimer | HSP90 inh | NS3 helicase inh | DNA FID counter-1 | HSF1 inhib | HSF-1 act | NS3 hel confirm | DNA FID counter-2 | others
Cc1cccc(NC(=O)c2ccc(N3CCOCC3)c([N+](=O)[O-])c2)n1 | 0 | 3 | 6 | -13 | 7 | 2 | · | ·
Cc1cc(Cl)ccc1Oc1ccccc1C(=O)CC#N | 9 | -2 | 37* | -8 | 2 | 7 | 53* | 9 | DNA FID DR=>79
O=C(O)C1Nc2ccc(Br)cc2C2C=CCC12 (stereo unspecified) | 23 | -1 | 43* | -12 | 3 | 27 | 88* | -4
CCc1ccc(NC(=O)C(=O)NNC(=O)COc2cccc(OC)c2)cc1 | -3 | -1 | 2 | -16 | -2 | -3 | · | ·
CN(C)/C=N/c1c(C#N)nnn1Cc1ccccc1 | -4 | 1 | 0 | -6 | 5 | 27 | · | ·
C/C(=N\NC(=O)c1c[nH]c2ccccc12)c1ccc(C)o1 | -7 | 0 | 4 | 0 | 1 | 8 | · | ·
Cc1cccc(N=C2NC(=O)S/C2=C\c2ccco2)c1 | -6 | 4 | 37* | -1 | 7 | 8 | 0 | 20
CC(C)(C)C(C(Oc1ccc(Cl)cc1)n1cncn1)n1nnnc1C(c1cccc(Cl)c1)N1CCCCC1 (stereo unspecified) | 15 | 8 | 39* | -40 | 4 | 5 | -8 | -30
O=C(NCC(=O)N1CCCCC1)c1ccc2ccccc2c1 | 3 | -1 | 4 | -10 | 4 | -9 | · | ·
Cc1c2ccccc2nc2c(F)c(NCCO)c(F)c(F)c12 | 25 | 1 | 39* | -14 | 0 | 9 | -16 | 8
Cc1c2c(=O)n(-c3nc4ccccc4s3)nc-2cc(O)n1Cc1ccccc1 | · | 3 | 48* | -19 | · | · | 47* | 12
O=S1(=O)NC2c3ccccc3CC2O1 (stereo unspecified) | 10 | 3 | 40* | 4 | 1 | 8 | -13 | 1
O=C1NC(c2ccccc2)CCO1 (stereo unspecified) | 0 | 3 | 56* | -15 | 0 | 4 | -10 | 13
CC(C)N1CCN(C(=O)C2CCC(=O)N(CCc3cccc(F)c3)C2)CC1 (stereo unspecified) | · | 3 | 18 | -6 | -3 | -4 | · | ·
Cc1ccccc1NC(=O)c1sc2nc3c(c(-c4ccco4)c2c1N)CCCC3 | 6 | -2 | 44* | -23 | 3 | 8 | -12 | -27
CCc1cc2c(=O)n(Cc3ccco3)c(SCc3c(C)noc3C)nc2s1 | 11 | 4 | 51* | -48 | 17 | 6 | 48* | -30 | DNA FID DR=>79
COc1c(O)c(=O)n2c3ccccc3c3ccnc1c32 | -3 | · | · | · | -1 | 13 | · | ·
Cn1cccc1CC(=O)NNC(=S)NC(=O)c1ccc(F)cc1 | 0 | 4 | 45* | -12 | -9 | 1 | -10 | -3
CCOC(=O)c1c(CC(C)C)csc1NC(=O)c1ccccc1C(=O)O | 12 | -2 | 50* | -22 | -6 | -10 | 71* | -16
CCOC(=O)CC1CCCCN1C(=O)c1cc(COc2cccc3cnccc23)on1 (stereo unspecified) | -11 | 2 | -4 | -32 | -2 | -10 | · | ·
O=C1NN(c2ccc(Cl)cc2)C(=O)/C1=C\c1ccc(-c2cccc(C(=O)O)c2)o1 | · | 0 | 46* | -16 | · | · | 66* | 15
Cc1ccc(-n2cccc2/C=C2\C(=N)N3N=C(C(C)C)SC3=NC2=O)cc1 | 21 | 2 | 42* | -22 | 2 | 1 | 35 | -28
Cn1cccc1CC(=O)NNC(=O)Nc1cccc(Cl)c1 | 1 | -5 | 38* | -10 | 3 | 0 | -15 | 25
N#Cc1c2c(c(NCc3cccnc3)n3c1nc1ccccc13)CCC2 | -8 | -1 | 3 | -9 | 1 | 21 | · | ·
Cc1c2ccccc2nc2c(F)c(NC(C)C)c(F)c(F)c12 | 8 | -5 | 44* | -15 | 8 | 23 | -3 | 4
SMILES | HCV core dimer | HSP90 inh | NS3 helicase inh | DNA FID counter-1 | HSF1 inhib | HSF-1 act | NS3 hel confirm | DNA FID counter-2 | others
CCn1c(C)c(CCC(=O)O)c(=O)n2nc(-c3ccccc3OC)cc12 | -3 | 8 | 17 | -13 | 5 | -11 | · | ·
CCOc1ccccc1C(=O)N[C@H](C(=O)Nc1cc(S(=O)(=O)N(C)C)ccc1OC)C(C)C | 0 | 0 | -10 | 5 | -7 | -15 | · | ·
O=C(CSc1nnc(-c2ccccc2Br)o1)N1CCOCC1 | -4 | -3 | 14 | -15 | 0 | 38 | · | ·
N#CC1=C(SCC(=O)c2ccccc2)NC2=C(C(=O)CCC2)C1c1ccco1 (stereo unspecified) | -4 | 4 | 38* | -9 | 14 | 34 | -10 | -1
COC(=O)c1nc2n(n1)C(c1ccc(OC)c(OC)c1OC)C1=C(CCCC1=O)N2 (stereo unspecified) | -1 | 5 | 10 | -9 | -8 | 11 | · | ·
CCCCNC(=S)Nc1ccc2nc(N3CCN(CC)CC3)cc(C)c2c1 | 0 | 0 | -69 | 22 | -8 | -12 | · | ·
CN(CC(=O)Nc1cc(S(=O)(=O)N2CCOCC2)ccc1Cl)C1CCS(=O)(=O)C1 (stereo unspecified) | -6 | 6 | 7 | -8 | -2 | -1 | · | ·
CC(=O)C(C)n1c(CN2CCN(C(=O)c3ccco3)CC2)nc2c1c(=O)n(C)c(=O)n2C (stereo unspecified) | 2 | -1 | -3 | -19 | -1 | -13 | · | ·
O=C(NC(C(=O)N/N=C/c1ccccc1)c1n[nH]c(=O)c2ccccc12)c1ccccc1 (stereo unspecified) | 6 | 0 | -5 | -19 | 15 | 30 | · | ·
O=C(COc1cccc([N+](=O)[O-])c1)N/N=C/c1ccco1 | 0 | 1 | 13 | 0 | -7 | -9 | · | ·

Assay outcomes (PubChem BioAssay)
